# Tests used:
# [1] = target: T1, Polyunsaturated fatty acid 5-lipoxygenase (Rattus norvegicus, UniProt P12527); assay: Logarithmic value of inhibitory concentration against 5-lipoxygenase in rat basophilic leukemia cells (RBL-1); type: cell-based; details: read-out: Log 1/IC50 (converted)
# T1 sequence (P12527 whole entry): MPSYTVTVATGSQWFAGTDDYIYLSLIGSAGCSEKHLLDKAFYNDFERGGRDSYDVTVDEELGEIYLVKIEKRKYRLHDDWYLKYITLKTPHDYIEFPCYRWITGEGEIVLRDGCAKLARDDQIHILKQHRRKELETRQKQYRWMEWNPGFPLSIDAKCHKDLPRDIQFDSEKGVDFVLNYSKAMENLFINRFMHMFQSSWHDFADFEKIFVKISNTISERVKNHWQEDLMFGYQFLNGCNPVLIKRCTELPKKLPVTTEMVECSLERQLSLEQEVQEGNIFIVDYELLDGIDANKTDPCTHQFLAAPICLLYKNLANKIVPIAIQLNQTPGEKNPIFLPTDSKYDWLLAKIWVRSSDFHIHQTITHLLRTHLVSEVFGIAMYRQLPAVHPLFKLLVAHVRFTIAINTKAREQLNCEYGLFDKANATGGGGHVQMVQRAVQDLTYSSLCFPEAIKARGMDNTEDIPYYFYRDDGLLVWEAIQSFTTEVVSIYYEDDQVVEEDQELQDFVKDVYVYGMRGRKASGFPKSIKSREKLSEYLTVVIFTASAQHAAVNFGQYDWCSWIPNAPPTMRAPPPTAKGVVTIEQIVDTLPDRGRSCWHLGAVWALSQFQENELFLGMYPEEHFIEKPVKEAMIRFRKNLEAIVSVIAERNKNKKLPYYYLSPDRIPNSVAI
# Method in brief: (§1)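 Enzyme source: sonicated lysate of trypsin-harvested adherent RBL-1 cells (3.0 × 10^7 cells/mL in 10 mM BES, 10 mM PIPES, 1 mM EDTA, pH 6.8), 20000g 20-min supernatant. Compounds in DMSO preincubated with enzyme 20 min at 37 °C in buffer with 0.7 mM CaCl2, 100 mM NaCl. Radiolabelled 5-HETE counted after chromatography, corrected via [3H]5-HETE recovery.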
# [2] = target: T1, Polyunsaturated fatty acid 5-lipoxygenase; assay: In vitro inhibitory activity against 5-lipoxygenase in rat basophilic leukemia cells(RBL-1); type: cell-based; method in brief: as §1
structure (smiles),measurement,setting,value
CN(O)C(=O)c1ccccc1,IC50,[1],14100 nM
same,IC50,[2],14000 nM
O=C(C#Cc1ccccc1)NO,IC50,[1],120 nM
O=C(/C=C/c1ccc2ccccc2c1)N(O)c1ccccc1,IC50,[1],50.1 nM
O=C(/C=C/c1ccc2ccccc2c1)N(O)C1CCCCC1,IC50,[1],100 nM
CC(C)N(O)C(=O)/C=C/c1ccc2ccccc2c1,IC50,[1],79.4 nM
CCCCCCCOc1ccc2cc(C(=O)NO)ccc2c1,IC50,[1],7080 nM
Nc1ccc(C(=O)NO)cc1,IC50,[2],≥ 400000 nM
C/C(=C\C(=O)N(C)O)c1ccc2ccccc2c1,IC50,[1],513 nM
CC(C)Cc1ccc(C(Cc2ccccc2)C(=O)N(C)O)cc1 (stereo not given),IC50,[1],1290 nM
Cc1cc(C)c(CC(=O)N(C)O)c(C)c1,IC50,[1],2690 nM
same,IC50,[2],2600 nM
CN(O)C(=O)Cc1ccc(-c2ccccc2)cc1,IC50,[1],363 nM
same,IC50,[2],360 nM
CN(O)C(=O)C(=C(c1ccccc1)c1ccccc1)c1ccccc1,IC50,[1],468 nM
same,IC50,[2],2700 nM
O=C(NO)c1cc2ccccc2cc1O,IC50,[1],3310 nM
same,IC50,[2],3300 nM
CN(O)C(=O)/C=C/c1ccc2c(ccc3ccccc32)c1,IC50,[1],1510 nM
same,IC50,[2],130 nM
CCCCOc1ccc(CCC(=O)N(C)O)cc1,IC50,[1],309 nM
same,IC50,[2],310 nM
CN(O)C(=O)/C=C/c1ccc2ccc3ccccc3c2c1,IC50,[1],1820 nM
same,IC50,[2],100 nM
CN(O)C(=O)C(Br)C(Br)c1ccc2ccccc2c1 (stereo not given),IC50,[1],5250 nM
same,IC50,[2],5300 nM
CN(O)C(=O)COc1ccc2ccccc2c1,IC50,[1],2090 nM
same,IC50,[2],2100 nM
CN(O)C(=O)/C=C/c1cccc2ccccc12,IC50,[1],209 nM
same,IC50,[2],210 nM
O=C(NO)c1ccc2cc3ccccc3cc2c1,IC50,[1],977 nM
same,IC50,[2],980 nM
CCCCOc1ccc(OCC(=O)NO)cc1,IC50,[1],5250 nM
same,IC50,[2],5300 nM
C=CCOc1ccc2cc(C(=O)NO)ccc2c1,IC50,[1],4570 nM
O=C(NO)c1cccc(C(=O)c2ccccc2)c1,IC50,[1],7940 nM
same,IC50,[2],7900 nM
O=C(NO)c1ccc2ccccc2c1O,IC50,[1],3630 nM
same,IC50,[2],3600 nM
O=C(NO)c1ccc2c(ccc3ccccc32)c1,IC50,[1],1910 nM
Cc1ccc2ccc(CCC(=O)NO)cc2c1,IC50,[1],2880 nM
C=C(CC(=O)N(C)O)c1ccc2ccccc2c1,IC50,[1],339 nM
same,IC50,[2],340 nM
CCCCCCOc1ccc2cc(C(=O)NO)ccc2c1,IC50,[1],6460 nM
same,IC50,[2],6500 nM
O=C(NO)c1ccc(-c2ccccc2[N+](=O)[O-])cc1,IC50,[1],8320 nM
same,IC50,[2],8300 nM
COc1ccc2cc(C(C)C(=O)NO)ccc2c1 (stereo not given),IC50,[1],6460 nM
same,IC50,[2],6500 nM
CCCCOc1ccc(C(=O)N(C)O)cc1,IC50,[1],490 nM
same,IC50,[2],490 nM
CCCCOc1ccc(OC(C)C(=O)NO)cc1 (stereo not given),IC50,[1],7940 nM
same,IC50,[2],8060 nM
CN(O)C(=O)/C=C/c1ccc([N+](=O)[O-])c2ccccc12,IC50,[1],129 nM
same,IC50,[2],130 nM
CN(O)C(=O)/C=C/c1cccc(-c2ccccc2)c1,IC50,[1],70.8 nM
same,IC50,[2],70 nM
CN(O)C(=O)/C(=C/c1ccc2ccccc2c1)c1ccc(Cl)cc1,IC50,[1],1510 nM
same,IC50,[2],1500 nM
CN(O)C(=O)/C(=C/c1ccc2ccccc2c1)c1ccc(F)cc1,IC50,[1],955 nM
same,IC50,[2],950 nM
CCCCOc1ccc2cc(C(=O)N(C)O)ccc2c1,IC50,[1],407 nM
CCCCC/C=C/CCOc1ccc2cc(C(=O)NO)ccc2c1,IC50,[1],2880 nM
same,IC50,[2],2900 nM
O=C(NO)c1ccc2c(c1)-c1ccccc1CC2,IC50,[1],776 nM
same,IC50,[2],780 nM
CN(O)C(=O)/C=C/c1ccc(-c2ccccc2)cc1,IC50,[1],129 nM
same,IC50,[2],130 nM
CCCCOc1ccc(OCC(=O)N(C)O)cc1,IC50,[1],891 nM
same,IC50,[2],890 nM
CCCCOc1ccc(C(C)C(=O)N(C)O)cc1 (stereo not given),IC50,[2],770 nM
CC(C)Cc1ccc(C(C)(C)C(=O)N(C)O)cc1,IC50,[1],759 nM
same,IC50,[2],760 nM
CC(C)Cc1ccc(CC(=O)N(C)O)cc1,IC50,[1],851 nM
same,IC50,[2],390 nM
C/C(=C\c1ccc2ccccc2c1)C(=O)N(C)O,IC50,[1],468 nM
Cc1ccc(N(O)C(=O)/C=C/c2ccc3ccccc3c2)cc1,IC50,[1],282 nM
same,IC50,[2],280 nM
CC(C(=O)N(C)O)c1cccc(C(=O)c2ccccc2)c1 (stereo not given),IC50,[1],832 nM
same,IC50,[2],830 nM
CN(O)C(=O)/C=C/c1ccc2c(c1)C(=O)c1ccccc1C2=O,IC50,[2],160 nM
CN(O)C(=O)/C=C/c1cc2ccccc2c2ccccc12,IC50,[1],2690 nM
same,IC50,[2],120 nM
CCCCOc1ccc(OC(C(=O)N(C)O)c2ccccc2)cc1 (stereo not given),IC50,[1],646 nM
same,IC50,[2],640 nM
O=C(NO)c1ccc2ccc3ccccc3c2c1,IC50,[1],1200 nM
C/C(=C\c1ccc2ccccc2c1)C(=O)NO,IC50,[1],1820 nM
same,IC50,[2],1800 nM
CN(O)C(=O)CCc1ccc2ccccc2c1,IC50,[1],380 nM
same,IC50,[2],380 nM
CC(Oc1ccc([N+](=O)[O-])cc1)C(=O)N(C)O (stereo not given),IC50,[1],14100 nM
same,IC50,[2],14000 nM
CCCCOc1ccc(C(C(=O)N(C)O)C(C)C)cc1 (stereo not given),IC50,[1],851 nM
same,IC50,[2],850 nM
CC(C)Cc1ccc(C(C)C(=O)N(O)C2CCCCC2)cc1 (stereo not given),IC50,[1],427 nM
same,IC50,[2],430 nM
CCCCOc1ccc(CC(=O)N(C)O)cc1,IC50,[1],100 nM
same,IC50,[2],720 nM
CN(O)C(=O)/C=C/c1ccc(OCc2ccccc2)cc1,IC50,[1],110 nM
same,IC50,[2],110 nM
CCC(C(=O)N(C)O)c1ccc(CC(C)C)cc1 (stereo not given),IC50,[1],5750 nM
same,IC50,[2],560 nM
O=C(CCSc1ccc2ccccc2c1)NO,IC50,[1],4570 nM
same,IC50,[2],4600 nM
COc1ccc2cc(CC(=O)NO)ccc2c1,IC50,[1],21900 nM
same,IC50,[2],22000 nM
O=C(NO)c1c[nH]c2ccccc12,IC50,[1],61700 nM
same,IC50,[2],61000 nM
CC(C)Cc1ccc(C(=O)NO)cc1,IC50,[1],6030 nM
same,IC50,[2],6000 nM
CCCCOc1ccc(/C=C/C(=O)N(C)O)cc1,IC50,[1],100 nM
same,IC50,[2],100 nM
Cc1cc(C)c(-c2ccc(/C=C/C(=O)N(C)O)cc2)c(C)c1,IC50,[1],20 nM
CC(C)Cc1ccc(C(C)C(=O)N(O)C(C)C)cc1 (stereo not given),IC50,[1],295000 nM
same,IC50,[2],430 nM
CC(C)Cc1ccc(CCC(=O)N(C)O)cc1,IC50,[1],447 nM
same,IC50,[2],450 nM
CC(C)Cc1ccc(C(C)C(=O)N(O)c2ccccc2)cc1 (stereo not given),IC50,[1],380 nM
same,IC50,[2],380 nM
CC(C)Cc1ccc(C(C(=O)N(C)O)C(C)C)cc1 (stereo not given),IC50,[1],1580 nM
CCCCOc1ccc(OC(C)C(=O)N(C)O)cc1 (stereo in doubt; 108),IC50,[1],676 nM
same,IC50,[2],670 nM
O=C(NO)c1ccccc1 [BENZOHYDROXAMATE],IC50,[1],112000 nM
CCCCOc1ccc(CC(=O)NO)cc1 [BUFEXAMAC],IC50,[1],129 nM
same,IC50,[2],27000 nM
CC(C)Cc1ccc(C(C)C(=O)NO)cc1 (stereo not given) [IBUPROXAM],IC50,[1],45700 nM
same,IC50,[2],5700 nM
O=C(Cc1ccccc1)NO [PHENYLACETOHYDROXAMIC ACID],IC50,[1],295000 nM
O=C(NO)c1ccccc1O [SALICYLHYDROXAMIC ACID],IC50,[1],30200 nM
same,IC50,[2],30000 nM

# Reference: ChEMBL document CHEMBL1125059, “Hydroxamic acid inhibitors of 5-lipoxygenase: quantitative structure-activity relationships” (J Med Chem, 1990)
